Screening results deposited in PubChem BioAssay by The Scripps Research Institute Molecular Screening Center.
TCR CD3 inh: inhibitors of human TCR-CD3 interaction, primary screen, biochemical, fluorescence, TAMRA-labeled TCR probe. AID 651800, 2012. T-cell receptor (TCR). 360,000 tested, 0.37% active. inhibition, % at 9.4 µM; in the data active = inhibition above about 19%;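 note: recombinant mutant TCR 2C K166C tagged with TAMRA read by polarization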
MBD2 DNA inh: inhibitors of MBD2 binding to methylated DNA, primary screen, biochemical, TR-FRET, DNA-binding domain, human; AID 686964, 2013; inhibition, % at 4.4 µM; MBD2 binding to methylated oligonucleotide; 370,000 tested, 0.31% active; in the data active = inhibition above about 13%
ASAP1 inh: inhibitors of human ASAP1 ArfGAP activity, primary screen, biochemical, fluorescence polarization; Arf-GAP with SH3 domain, ANK repeat and PH domain-containing protein 1 (Homo sapiens), …; 360,000 tested, 0.19% active; inhibition, % at 16.5 µM; ASAP1-stimulated ARF1 GTP hydrolysis, GDP FP detection; in the data active = inhibition above about 25%
Target sequence (Q9ULH1 325-724 limits assumed): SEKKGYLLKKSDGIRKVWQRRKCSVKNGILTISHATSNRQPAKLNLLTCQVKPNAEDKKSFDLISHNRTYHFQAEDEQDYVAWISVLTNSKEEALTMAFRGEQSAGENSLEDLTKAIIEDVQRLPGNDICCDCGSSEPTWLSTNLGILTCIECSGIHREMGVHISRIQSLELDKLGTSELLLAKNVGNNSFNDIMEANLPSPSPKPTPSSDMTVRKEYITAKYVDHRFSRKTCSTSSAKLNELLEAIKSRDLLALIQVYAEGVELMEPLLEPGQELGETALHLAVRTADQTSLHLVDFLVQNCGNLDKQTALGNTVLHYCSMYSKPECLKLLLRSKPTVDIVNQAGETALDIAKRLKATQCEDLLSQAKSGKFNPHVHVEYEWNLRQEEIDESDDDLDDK
ARFGAP1 inhibitor: inhibitors of rat ARFGAP1 GAP activity, primary screen, biochemical, fluorescence polarization, GDP tracer. ADP-ribosylation factor GTPase-activating protein 1 (Rattus norvegicus), Q62848. Arfgap1-stimulated ARF1 GTP hydrolysis, GDP FP detection. inhibition, % at 16.5 µM. 360,000 tested, 0.26% active. AID 651572, 2012;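 active = inhibition above a per-plate limit, mean inhibition of low control wells plus 3 SD, cut at about 25% in these data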
Target sequence (Q62848 1-136 limits assumed): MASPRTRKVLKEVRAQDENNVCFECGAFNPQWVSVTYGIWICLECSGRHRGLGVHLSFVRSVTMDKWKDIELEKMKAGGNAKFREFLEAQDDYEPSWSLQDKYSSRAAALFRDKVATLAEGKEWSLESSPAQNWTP
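material = rat Arfgap1 catalytic domain, aa 1-136 | also added = human ARF1(Δ1-17)-GTP substrate | compound dosing = one concentration, 16.5 µM, DMSO 1.26% | times = GTP hydrolysis reaction 2 h at 25 °C | measured by = FP, GDP Alexa 633 tracer displaced from anti-GDP antibody, 620/688 nm | evaluation = percent inhibition of Arfgap1-stimulated GTP hydrolysis | replication = single well per compound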
UHRF1 MBD2 ctr: UHRF1 methylated DNA binding inhibitors, primary screen, counter-screen for MBD2 inhibitor project, biochemical, TR-FRET, human UHRF1, single concentration. E3 ubiquitin-protein ligase UHRF1 (Homo sapiens), Q96T88. UHRF1 binding to methylated oligo. inhibition, % at 4.4 µM. 370,000 tested, 0.75% active. AID 687016, 2013; in the data active = inhibition above about 21%;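 note: UHRF1 SRA domain binding a hemimethylated CpG hairpin DNA probe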
LEDGF integ inh: blockers of LEDGF/p75-dependent integrase strand transfer – biochemical, TR-FRET, high throughput, primary screen | HIV-1 integrase (with human LEDGF/p75) | TR-FRET IN-LEDGF/p75 DNA integration, Eu/Cy5 | inhibition, % at 3.7 µM | 370,000 tested, 0.64% active | AID 743269, 2014;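 active = inhibition above the screen-wide mean plus 3 SD, cut at about 13% in these data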;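 note: signal is the Cy5 over europium emission ratio at 671 and 618 nm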
Hits are given with their value. A selection: hits, their analogues and other compounds. The true share with any hit is near 2%.

Results for COc1ccc(NS(=O)(=O)c2cccc(C(=O)N/N=C(\C)c3ccc(-n4ccnc4)cc3)c2)cc1 ?
TCR CD3 inh: inactive; MBD2 DNA inh: inactive; ASAP1 inh: inactive; ARFGAP1 inhibitor: inactive; UHRF1 MBD2 ctr: inactive; LEDGF integ inh: inactive

How did CCn1nc(NC(=O)c2ccncc2)c2cc3cc(C)ccc3nc21 do in these assays?
TCR CD3 inh: inactive; MBD2 DNA inh: inactive; ASAP1 inh: inactive; ARFGAP1 inhibitor: inactive; UHRF1 MBD2 ctr: inactive; LEDGF integ inh: inactive

How did CCOc1ccccc1NC(=O)C1C2CCC3C(CCC21)C3(Cl)Cl (configuration not stated) do in these assays?
TCR CD3 inh: inactive; MBD2 DNA inh: inactive; ASAP1 inh: inactive; ARFGAP1 inhibitor: inactive; UHRF1 MBD2 ctr: 26; LEDGF integ inh: inactive

How did C[C@H]1Cn2cnc(C(=O)NCC(=O)OC(C)(C)C)c2C(=O)N1 do in these assays?
TCR CD3 inh: inactive; MBD2 DNA inh: inactive; ASAP1 inh: inactive; ARFGAP1 inhibitor: inactive; UHRF1 MBD2 ctr: inactive; LEDGF integ inh: inactive

How did COC(=O)[C@]12C[C@H](CC(=O)NCc3ccc(C)o3)C(=O)N(CCc3ccc(OC)c(OC)c3)C1=C[C@H](COCc1ccccc1)O[C@@H]2C do in these assays?
MBD2 DNA inh: inactive; UHRF1 MBD2 ctr: inactive; LEDGF integ inh: inactive

How did COC(=O)[C@H]1C[C@@]2(C)c3ccccc3N(S(=O)(=O)c3ccccc3)[C@H]2N1C(=O)CNC1CCCCC1 do in these assays?
MBD2 DNA inh: inactive; UHRF1 MBD2 ctr: inactive; LEDGF integ inh: inactive

Results for O=C1COc2ccc(C(=O)COC(=O)CNS(=O)(=O)c3cccc(F)c3)cc2N1 ?
TCR CD3 inh: inactive; MBD2 DNA inh: 18; ASAP1 inh: inactive; ARFGAP1 inhibitor: inactive; UHRF1 MBD2 ctr: inactive; LEDGF integ inh: inactive

What do the screens show for `CC(=O)c1c(C)oc2ccc(NS(=O)(=O)c3ccc(C)cc3)cc12`?
TCR CD3 inh: inactive; MBD2 DNA inh: inactive; ASAP1 inh: inactive; ARFGAP1 inhibitor: inactive; UHRF1 MBD2 ctr: inactive; LEDGF integ inh: inactive

Results for O=C(C1CCCN(S(=O)(=O)c2ccc([N+](=O)[O-])cc2)C1)N1CCN(Cc2ccccc2)CC1 (configuration not stated) ?
MBD2 DNA inh: inactive; UHRF1 MBD2 ctr: inactive; LEDGF integ inh: inactive

What do the screens show for `CN(C)c1oc(-c2ccc(Cl)cc2)nc1S(=O)(=O)c1ccccc1`?
TCR CD3 inh: inactive; MBD2 DNA inh: inactive; ASAP1 inh: inactive; ARFGAP1 inhibitor: inactive; UHRF1 MBD2 ctr: 25.4; LEDGF integ inh: inactive

Results for O=C(CCSCc1ccccc1Cl)NC1CCCC1 ?
TCR CD3 inh: inactive; MBD2 DNA inh: inactive; ASAP1 inh: inactive; ARFGAP1 inhibitor: inactive; UHRF1 MBD2 ctr: 23.7; LEDGF integ inh: inactive

What do the screens show for `O=C(NCCSc1c[nH]c2ccccc12)C1CC1`?
TCR CD3 inh: inactive; MBD2 DNA inh: inactive; ASAP1 inh: inactive; ARFGAP1 inhibitor: inactive; UHRF1 MBD2 ctr: 45; LEDGF integ inh: inactive

Results for O=C(COC(=O)c1c2c(nc3ccccc13)/C(=C/c1cccc([N+](=O)[O-])c1)CCC2)NC1CCS(=O)(=O)C1 (configuration not stated) ?
TCR CD3 inh: inactive; MBD2 DNA inh: inactive; ASAP1 inh: inactive; ARFGAP1 inhibitor: inactive; UHRF1 MBD2 ctr: inactive; LEDGF integ inh: inactive

How did CCc1nnc(N/N=C/c2c(C)[nH]c3ccccc23)n1N do in these assays?
TCR CD3 inh: inactive; MBD2 DNA inh: inactive; ASAP1 inh: inactive; ARFGAP1 inhibitor: inactive; UHRF1 MBD2 ctr: inactive; LEDGF integ inh: 68.4

What do the screens show for `Cc1[nH]c2ccccc2c1CC(=O)Nc1ccc(Nc2ccncc2)cc1`?
TCR CD3 inh: inactive; MBD2 DNA inh: inactive; ASAP1 inh: inactive; ARFGAP1 inhibitor: inactive; UHRF1 MBD2 ctr: inactive; LEDGF integ inh: inactive

What do the screens show for `CCOc1ccc(CCNC(=O)C2CCCCC2)cc1OCC`?
MBD2 DNA inh: inactive; UHRF1 MBD2 ctr: inactive; LEDGF integ inh: inactive

What do the screens show for `CC(C)NC(=O)C1(C)CN(S(C)(=O)=O)CC(=O)N1CCOc1ccccc1` (configuration not stated)?
TCR CD3 inh: inactive; MBD2 DNA inh: inactive; ASAP1 inh: inactive; ARFGAP1 inhibitor: inactive; UHRF1 MBD2 ctr: 40; LEDGF integ inh: inactive

Results for O=C(NN=C1CCN(Cc2ccccc2)CC1)C(O)c1ccccc1 (configuration not stated) ?
TCR CD3 inh: inactive; MBD2 DNA inh: inactive; ASAP1 inh: inactive; ARFGAP1 inhibitor: inactive; UHRF1 MBD2 ctr: 49; LEDGF integ inh: inactive

What do the screens show for `COc1ccc(CN2C(=O)[C@@](O)(c3cccn3C)c3cc(Br)ccc32)cc1`?
MBD2 DNA inh: inactive; UHRF1 MBD2 ctr: inactive; LEDGF integ inh: inactive

What do the screens show for `O=C1C(SCCO)=C(SCCO)C(=O)c2ccccc21`?
TCR CD3 inh: inactive; MBD2 DNA inh: inactive; ASAP1 inh: inactive; ARFGAP1 inhibitor: inactive; UHRF1 MBD2 ctr: inactive; LEDGF integ inh: 29

What do the screens show for `CCOc1nc(Nc2ccc(OC)c(Cl)c2)nc(OCC)n1`?
TCR CD3 inh: inactive; MBD2 DNA inh: inactive; ASAP1 inh: inactive; ARFGAP1 inhibitor: inactive; UHRF1 MBD2 ctr: 36.2; LEDGF integ inh: inactive

How did CCN(CC)S(=O)(=O)c1ccc(Cl)c(C(=O)Nc2cc(C)nn2-c2ccccc2)c1 do in these assays?
TCR CD3 inh: inactive; MBD2 DNA inh: inactive; ASAP1 inh: inactive; ARFGAP1 inhibitor: inactive; UHRF1 MBD2 ctr: 65; LEDGF integ inh: inactive

Results for COc1cccc(C2/C(=C(/O)c3ccc(C)cc3)C(=O)C(=O)N2Cc2ccco2)c1 (configuration not stated) ?
TCR CD3 inh: inactive; MBD2 DNA inh: inactive; ASAP1 inh: inactive; ARFGAP1 inhibitor: inactive; UHRF1 MBD2 ctr: 29; LEDGF integ inh: inactive

Results for O=C(NNc1ccccc1Br)C(=O)n1ccc2ccccc21 ?
TCR CD3 inh: inactive; MBD2 DNA inh: inactive; ASAP1 inh: inactive; ARFGAP1 inhibitor: inactive; UHRF1 MBD2 ctr: 66.1; LEDGF integ inh: inactive

What do the screens show for `COC(=O)[C@@]12C[C@@H](CC(=O)N3CCN(C(=O)c4ccco4)CC3)C(=O)N(Cc3ccccc3)C1=CCC(C)(C)C2`?
TCR CD3 inh: inactive; MBD2 DNA inh: inactive; ASAP1 inh: inactive; ARFGAP1 inhibitor: inactive; UHRF1 MBD2 ctr: inactive; LEDGF integ inh: inactive

How did CCN(C(=O)CN1C(=O)NC2(CCCc3ccccc32)C1=O)c1ccc(F)cc1 (configuration not stated) do in these assays?
TCR CD3 inh: inactive; MBD2 DNA inh: inactive; ASAP1 inh: inactive; ARFGAP1 inhibitor: inactive; UHRF1 MBD2 ctr: inactive; LEDGF integ inh: inactive
